The text below walks through data of ChEMBL document CHEMBL1131187, “Synthesis, activity, and molecular modeling of new 2, 4-dioxo-5-(naphthylmethylene)-3-thiazolidineacetic acids and 2-thioxo analogues as potent aldose reductase inhibitors” (J Med Chem, 1998).

The structures appear in SMILES notation. pIC50: −log10 of the molar value.

In the experiment the target is Aldo-keto reductase family 1 member B1 (Bos taurus, UniProt P16116). The experiment is described as follows: Evaluated in vitro for the inhibition of Aldose reductase. The format is functional. The method in brief: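 Partially purified enzyme from beef lenses homogenized in 96 mM phosphate buffer pH 6.2 at 4 °C; supernatant after 1 h centrifugation at 4 °C. Assay at 37 °C in 96 mM phosphate pH 6.2 with NADPH (0.18 mM) and DL-glyceraldehyde (1 mM). Reaction started with NADPH; A340 decrease followed. Blanks included. Four concentrations, five measures each; IC50 by linear regression of % inhibition vs log concentration.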
`COc1c(/C=C2\SC(=S)N(CC(=O)O)C2=O)ccc2ccccc12` showed a pIC50 of 8.05. `O=C(O)CN1C(=O)/C(=C/c2ccc3ccccc3c2Br)SC1=S` had a pIC50 of 7.96. Take `COc1cc2ccccc2cc1/C=C1\SC(=O)N(CC(=O)O)C1=O`: the pIC50 was 6.89.

With `O=C(O)Cc1nn(Cc2ccc(Br)cc2F)c(=O)c2ccccc12` [PONALRESTAT], the pIC50 is 8.15. Compared with the last molecule, the pIC50 is 1.26 log units higher. Consider `O=C(O)CN1C(=O)/C(=C/c2ccc3ccccc3c2[N+](=O)[O-])SC1=S`, for which the pIC50 is 7.10. On to `O=C(O)CN1C(=O)/C(=C/c2cc3ccccc3cc2Br)SC1=S`, for which the pIC50 is 7.82. For the molecule `COc1cc2ccccc2cc1/C=C1\SC(=S)N(CC(=O)O)C1=O`, the pIC50 was 7.70.

The molecule `O=C(O)CN1C(=O)S/C(=C\c2ccc3ccccc3c2Br)C1=O` gave a pIC50 of 7.29.

Take `O=C(O)CN1C(=O)S/C(=C\c2cc3ccccc3cc2Br)C1=O`: the pIC50 is 6.82. The same measure for `O=C(O)CN1C(=O)/C(=C/c2ccc3ccccc3c2)SC1=S`: 7.02; for `COc1ccc2cc(/C=C3\SC(=O)N(CC(=O)O)C3=O)ccc2c1`: 7.00; for `COc1ccc2cc(/C=C3\SC(=S)N(CC(=O)O)C3=O)ccc2c1`: 7.17. Consider `O=C(O)CN1C(=O)S/C(=C\c2cc3ccccc3cc2Cl)C1=O`, for which the pIC50 is 7.32. With `O=C(O)CN1C(=O)S/C(=C\c2ccc3ccccc3c2)C1=O`, the negative-log IC50 (pIC50) was 6.57. Against the preceding molecule, the pIC50 is 0.75 log units lower. `COc1c(/C=C2\SC(=O)N(CC(=O)O)C2=O)ccc2ccccc12` had a pIC50 of 6.82. Against the preceding molecule, the pIC50 is 0.25 log units higher.

As usually defined, the pIC50 is the negative decadic logarithm of the IC50, by convention in mol/L. High values mean a low IC50, low ones a high IC50.
